In ChEMBL document CHEMBL5058577, “EUbOPEN Chemogenomics Library 2 (Multiplex)” (2022):

Tested on: Fibroblast
Experiment: Multiplex assay against human fibroblast
Assay type: toxicity, cell-based
Procedure, shortened: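 Hoechst33342, BioTracker Green Microtubule Cytoskeleton Dye, MitoTracker Red and Annexin V Alexa Fluor 680 were added to live cells at seeding, and imaging on a CQ1 microscope at 37°C and 5% CO2 followed compound addition. Gating by CellPathfinder machine learning separated cells into Hoechst high-intensity objects or normal cells, then normal cells into healthy, pyknosed or fragmented nuclei, then pyknosed cells into mitotic or apoptotic. Per cents of healthy-nucleus cells are reported for the tubulin, mitochondrial-mass and membrane-permeability phenotypes.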

[1] = 12 h, 1 µM, compound concentration 1 uM, replicate 1
[2] = 12 h, 1 µM, compound concentration 1 uM, replicate 2
[3] = 12 h, 10 µM, compound concentration 10 uM, replicate 1
[4] = 12 h, 10 µM, compound concentration 10 uM, replicate 2
[5] = 24 h, 1 µM, compound concentration 1 uM, replicate 1
[6] = 24 h, 1 µM, compound concentration 1 uM, replicate 2
[7] = 24 h, 10 µM, compound concentration 10 uM, replicate 1
[8] = 24 h, 10 µM, compound concentration 10 uM, replicate 2
[9] = 48 h, 1 µM, compound concentration 1 uM, replicate 1
[10] = 48 h, 1 µM, compound concentration 1 uM, replicate 2
[11] = 48 h, 10 µM, compound concentration 10 uM, replicate 1
[12] = 48 h, 10 µM, compound concentration 10 uM, replicate 2

Cc1onc(-c2ccccc2Cl)c1C(=O)N(C)c1ccc(Cl)cc1
Population Apoptotic (%) [1]: 60% | Population Fragmented Nuclei (%) [1]: 17% | Population Healthy Nuclei (%) [1]: 68% | Population Hoechst High Intensity Objects (%) [1]: 7% | Population Membrane Permeable-Phenotype (%) [1]: 0% | Population Mitochondria Different-Phenotype (%) [1]: 7% | Population Mitotic Cells (%) [1]: 39% | Population Normal (%) [1]: 92% | Population Pyknosed Nuclei (%) [1]: 13% | Population Tubulin-Different-Phenotype (%) [1]: 23% | Total Cell Count [1]: 178 | Population Apoptotic (%) [2]: 35% | Population Fragmented Nuclei (%) [2]: 22% | Population Healthy Nuclei (%) [2]: 50% | Population Hoechst High Intensity Objects (%) [2]: 9% | Population Membrane Permeable-Phenotype (%) [2]: 6% | Population Mitochondria Different-Phenotype (%) [2]: 8% | Population Mitotic Cells (%) [2]: 65% | Population Normal (%) [2]: 90% | Population Pyknosed Nuclei (%) [2]: 27% | Population Tubulin-Different-Phenotype (%) [2]: 63% | Total Cell Count [2]: 161 | Population Apoptotic (%) [3]: 36% | Population Fragmented Nuclei (%) [3]: 16% | Population Healthy Nuclei (%) [3]: 70% | Population Hoechst High Intensity Objects (%) [3]: 2% | Population Membrane Permeable-Phenotype (%) [3]: 2% | Population Mitochondria Different-Phenotype (%) [3]: 6% | Population Mitotic Cells (%) [3]: 63% | Population Normal (%) [3]: 97% | Population Pyknosed Nuclei (%) [3]: 13% | Population Tubulin-Different-Phenotype (%) [3]: 29% | Total Cell Count [3]: 144 | Population Apoptotic (%) [4]: 37% | Population Fragmented Nuclei (%) [4]: 24% | Population Healthy Nuclei (%) [4]: 48% | Population Hoechst High Intensity Objects (%) [4]: 3% | Population Membrane Permeable-Phenotype (%) [4]: 5% | Population Mitochondria Different-Phenotype (%) [4]: 11% | Population Mitotic Cells (%) [4]: 62% | Population Normal (%) [4]: 96% | Population Pyknosed Nuclei (%) [4]: 27% | Population Tubulin-Different-Phenotype (%) [4]: 64% | Total Cell Count [4]: 151 | Population Apoptotic (%) [5]: 44% | Population Fragmented Nuclei (%) [5]: 18% | Population Healthy Nuclei (%) [5]: 65% | Population Hoechst High Intensity Objects (%) [5]: 7% | Population Membrane Permeable-Phenotype (%) [5]: 0% | Population Mitochondria Different-Phenotype (%) [5]: 1% | Population Mitotic Cells (%) [5]: 55% | Population Normal (%) [5]: 92% | Population Pyknosed Nuclei (%) [5]: 16% | Population Tubulin-Different-Phenotype (%) [5]: 16% | Total Cell Count [5]: 178 | Population Apoptotic (%) [6]: 39% | Population Fragmented Nuclei (%) [6]: 22% | Population Healthy Nuclei (%) [6]: 54% | Population Hoechst High Intensity Objects (%) [6]: 12% | Population Membrane Permeable-Phenotype (%) [6]: 8% | Population Mitochondria Different-Phenotype (%) [6]: 4% | Population Mitotic Cells (%) [6]: 60% | Population Normal (%) [6]: 87% | Population Pyknosed Nuclei (%) [6]: 23% | Population Tubulin-Different-Phenotype (%) [6]: 56% | Total Cell Count [6]: 182 | Population Apoptotic (%) [7]: 20% | Population Fragmented Nuclei (%) [7]: 16% | Population Healthy Nuclei (%) [7]: 76% | Population Hoechst High Intensity Objects (%) [7]: 2% | Population Membrane Permeable-Phenotype (%) [7]: 1% | Population Mitochondria Different-Phenotype (%) [7]: 4% | Population Mitotic Cells (%) [7]: 80% | Population Normal (%) [7]: 97% | Population Pyknosed Nuclei (%) [7]: 7% | Population Tubulin-Different-Phenotype (%) [7]: 32% | Total Cell Count [7]: 134 | Population Apoptotic (%) [8]: 54% | Population Fragmented Nuclei (%) [8]: 21% | Population Healthy Nuclei (%) [8]: 55% | Population Hoechst High Intensity Objects (%) [8]: 4% | Population Membrane Permeable-Phenotype (%) [8]: 6% | Population Mitochondria Different-Phenotype (%) [8]: 6% | Population Mitotic Cells (%) [8]: 45% | Population Normal (%) [8]: 95% | Population Pyknosed Nuclei (%) [8]: 23% | Population Tubulin-Different-Phenotype (%) [8]: 59% | Total Cell Count [8]: 149 | Population Apoptotic (%) [9]: 76% | Population Fragmented Nuclei (%) [9]: 26% | Population Healthy Nuclei (%) [9]: 62% | Population Hoechst High Intensity Objects (%) [9]: 9% | Population Membrane Permeable-Phenotype (%) [9]: 0% | Population Mitochondria Different-Phenotype (%) [9]: 1% | Population Mitotic Cells (%) [9]: 23% | Population Normal (%) [9]: 90% | Population Pyknosed Nuclei (%) [9]: 10% | Population Tubulin-Different-Phenotype (%) [9]: 22% | Total Cell Count [9]: 185 | Population Apoptotic (%) [10]: 48% | Population Fragmented Nuclei (%) [10]: 28% | Population Healthy Nuclei (%) [10]: 54% | Population Hoechst High Intensity Objects (%) [10]: 11% | Population Membrane Permeable-Phenotype (%) [10]: 10% | Population Mitochondria Different-Phenotype (%) [10]: 6% | Population Mitotic Cells (%) [10]: 51% | Population Normal (%) [10]: 88% | Population Pyknosed Nuclei (%) [10]: 17% | Population Tubulin-Different-Phenotype (%) [10]: 51% | Total Cell Count [10]: 188 | Population Apoptotic (%) [11]: 44% | Population Fragmented Nuclei (%) [11]: 25% | Population Healthy Nuclei (%) [11]: 68% | Population Hoechst High Intensity Objects (%) [11]: 4% | Population Membrane Permeable-Phenotype (%) [11]: 0% | Population Mitochondria Different-Phenotype (%) [11]: 3% | Population Mitotic Cells (%) [11]: 55% | Population Normal (%) [11]: 95% | Population Pyknosed Nuclei (%) [11]: 6% | Population Tubulin-Different-Phenotype (%) [11]: 34% | Total Cell Count [11]: 141 | Population Apoptotic (%) [12]: 65% | Population Fragmented Nuclei (%) [12]: 31% | Population Healthy Nuclei (%) [12]: 55% | Population Hoechst High Intensity Objects (%) [12]: 1% | Population Membrane Permeable-Phenotype (%) [12]: 8% | Population Mitochondria Different-Phenotype (%) [12]: 6% | Population Mitotic Cells (%) [12]: 35% | Population Normal (%) [12]: 98% | Population Pyknosed Nuclei (%) [12]: 12% | Population Tubulin-Different-Phenotype (%) [12]: 53% | Total Cell Count [12]: 166
